Shown is part of a subset that was picked to be rich in hits.
Dynein transport: blocks dynein driven cargo transport along microtubules; z-score, hits read low; hit rate 0.47% among 220,000; AID 1381; 3617.4 mouse cells, GR-EGFP nuclear translocation imaging; test concentration mostly 20 µM; stimulated with dexamethasone, 1 µM; hits give low values;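 active means plate z-score of nuclear minus cytoplasmic receptor signal below a set negative limit, without overly bright fluorescence or cell loss, cut at about -3.5 in these data, passing the limit was not always enough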;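 further: z-score of nuclear minus cytoplasmic ring GR-EGFP intensity difference per well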
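Buffer or medium – tet-free medium with charcoal-stripped serum · Signal – automated 10x imaging of fixed Hoechst-stained cells · Also added – dexamethasone agonist, 1.0 µM final, for 30 min · Incubation – induction 48 h, compound 1 h, agonist 30 min · Read-out – GR-EGFP nuclear translocation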
T cruzi inh: T. cruzi replication inhibition; T. cruzi beta-gal in NIH3T3, luminescence, 90 h; hit rate 1.4% among 300,000; inhibition, % (test concentration not listed);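 active means mean inhibition across valid replicates above about 55%, limit read from the data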;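 further: signal also drops with host cell toxicity which is not excluded here; 0% = plate median of DMSO wells and 100% = zero luminescence signal; higher percent means less beta-gal luminescence so fewer parasites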
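Assay system: NIH/3T3 host cells with β-galactosidase reporter T. cruzi; input: 5,000 host fibroblasts per well; compound: single 50 nL compound addition per well in DMSO; timing: ≥90 h infection period, 3 h prior cell attachment; measured by: GalScreen β-gal luminescence, detergent lysis, 60 min; evaluation: percent inhibition of parasite-derived β-gal signal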
L major viab: inhibitors of Leishmania major promastigote growth. Leishmania major promastigotes, resazurin fluorescence viability. inhibition, % at 10 µM. hit rate 9% among 200,000. AID 1063; in the data active means inhibition above about 50%;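 further: promastigotes grown with compound for 44 hours at 28 °C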
CHOP UPR activ: activators of apoptotic arm of unfolded protein response (CHOP); CHO-CHOP luciferase reporter, UPR activation, luminescence; percent of tunicamycin response over DMSO baseline; activation, % at 10 µM; hit rate 0.34% among 330,000;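 active means at 10 µM dose, activation of 40% or more, normalized to positive control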;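 further: 100% = tunicamycin at 10 µg/mL and 0% = DMSO alone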
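Assay system: CHO cells with stable CHOP pathway luciferase reporter; Buffer or medium: F12 plus 10% serum; Times: 16-18 h cell attachment, then 6 h compound exposure, 37 °C; Signal: luciferase luminescence; Read-out basis: percent activation relative to tunicamycin control; Control set: tunicamycin high control, DMSO low control.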
UPR XBP1 act: activators of adaptive arm of unfolded protein response (XBP1). CHO-XBP1 luciferase reporter, IRE1-XBP1 UPR activation, luminescence; percent of tunicamycin response, DMSO as zero. activation, % at 20 µM. hit rate 0.33% among 330,000. AID 463104;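 active means versus positive control, 20 µM dose yields 30% or more activation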;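 further: 100% = tunicamycin at 10 µg/mL and 0% = DMSO only wells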
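Assay system: CHO-XBP1 luciferase reporter cells; Schedule: 6 h treatment, 37 °C; Detection: glow luminescence from Steady-Glo reagent; Benchmarks: high control tunicamycin 10 µg/mL final, low control DMSO vehicle only.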
CHOP inh: inhibitors of CHOP induction in ER stress response | hit rate 3.8% among 220,000 | inhibition, % at 10 µM | AID 2732 | CHO-K1 CHOP-promoter luciferase, tunicamycin-induced, 15-18 h;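 active means compounds that reduced the stress-induced luciferase reporter signal by more than about 70% of percent inhibition, limit read from the data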;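 further: 0% = tunicamycin plus vehicle and 100% = wells without tunicamycin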
Starred values were filed as active, the others as inactive.

How did Cc1ccc(C)c(OCC(O)CN2CCN(CCN3C(=O)c4cccc5cccc(c45)C3=O)CC2)c1 (stereo unspecified) do in these assays?
Dynein transport: -0.0547; T cruzi inh: 47.4; L major viab: 100.1*; CHOP UPR activ: 0.7; UPR XBP1 act: -1.6; CHOP inh: 42.4

What do the screens show for `O=C(/C=C/c1ccc([N+](=O)[O-])s1)N1CCCC1`?
Dynein transport: -1.05; T cruzi inh: 69.3*; L major viab: 87.8*; CHOP UPR activ: 0.1; UPR XBP1 act: -3.5; CHOP inh: -4.9

Results for CC1CCN(CCC(=O)Nc2ccc(F)c(F)c2)CC1 ?
T cruzi inh: -17.2; CHOP UPR activ: 0.9; UPR XBP1 act: -0.7

What do the screens show for `CCNC(=S)N1CCN(Cc2ccc3c(c2)OCO3)CC1`?
Dynein transport: -0.592; T cruzi inh: -3.5; L major viab: -6.4; CHOP UPR activ: 0.5; UPR XBP1 act: -8.3; CHOP inh: -9.4

How did COc1cc(/C=C/C(=O)c2ccc(NS(=O)(=O)c3ccc(C)cc3)cc2)ccc1OC(F)F do in these assays?
Dynein transport: -1.18; T cruzi inh: 42.0; L major viab: 98.5*; CHOP UPR activ: 15.3; UPR XBP1 act: -3.4; CHOP inh: 37.1

How did O=C(Nc1ccc2c(c1)OCO2)C1CCN(C(=O)CSc2ncnc3ccccc23)CC1 do in these assays?
Dynein transport: 0.403; T cruzi inh: 10.2; L major viab: 78.6*; CHOP UPR activ: -2.2; UPR XBP1 act: -1.8

What do the screens show for `Cc1ccc(S(=O)(=O)c2nc(NCCN(C)C)sc2Cl)cc1`?
Dynein transport: 4.14; T cruzi inh: 39.0; L major viab: 89.0*; CHOP UPR activ: 0.1; UPR XBP1 act: 1.5; CHOP inh: 8.3

How did CC(C)c1ccc(S(=O)(=O)/N=C2\C=C(NS(=O)(=O)c3ccccc3)C(=O)c3ccccc32)cc1 do in these assays?
T cruzi inh: -7.6

What do the screens show for `CN(C)C(=O)C12CCC(C)(c3nc4ccccc4nc31)C2(C)C` (stereo unspecified)?
Dynein transport: -0.287; T cruzi inh: -2.1; L major viab: -7.4; CHOP UPR activ: 0.8; UPR XBP1 act: -1.0; CHOP inh: 13.3

How did COCCCNC(=O)Cn1c(=O)n(CCCCCC(=O)Nc2ccccc2)c(=O)c2sccc21 do in these assays?
Dynein transport: -0.791; T cruzi inh: 21.5; L major viab: 50.2*; CHOP UPR activ: 0.5; UPR XBP1 act: -0.6; CHOP inh: -9.4

What do the screens show for `COc1ccc(COc2cc(-c3cccc(OC)c3)nc3ccc(NC(=O)c4ccccc4)cc23)cc1`?
Dynein transport: -0.14; T cruzi inh: 28.6; L major viab: 68.4*; CHOP UPR activ: 0.7; UPR XBP1 act: 0.8; CHOP inh: 2.5

How did CSCCC(NS(=O)(=O)c1ccccc1F)C(=O)OCc1ccccc1Cl (stereo unspecified) do in these assays?
Dynein transport: 0.427; T cruzi inh: -17.0; L major viab: 74.9*; CHOP UPR activ: 0.8; UPR XBP1 act: 1.0; CHOP inh: 17.4

What do the screens show for `Cc1ccc(C2CC(c3ccccc3)=NN2C(=S)Nc2ccccc2)o1` (stereo unspecified)?
Dynein transport: -1.06; T cruzi inh: 31.5; L major viab: 69.5*; CHOP UPR activ: 0.3; UPR XBP1 act: -0.9; CHOP inh: -10.9

What do the screens show for `CCN(c1cccc(C)c1)S(=O)(=O)c1cccc2nsnc12`?
Dynein transport: 1.68; T cruzi inh: 1.2; L major viab: 28.0; CHOP UPR activ: 0.7; UPR XBP1 act: -3.3; CHOP inh: 10.3

Results for CCCOc1ccc(/C=N/NC(=O)CSCc2ccc([N+](=O)[O-])cc2)cc1OCC ?
Dynein transport: 0.194; T cruzi inh: 22.6; L major viab: 14.0; CHOP UPR activ: 0.7; UPR XBP1 act: -0.5; CHOP inh: 48.5

Results for COc1cccc(-c2nnc(NC(=O)C3CCCCC3)o2)c1 ?
Dynein transport: -0.634; T cruzi inh: -4.5; L major viab: 66.3*; CHOP UPR activ: 2.7; UPR XBP1 act: 2.8; CHOP inh: 2.8

What do the screens show for `CC(COc1ccccc1Cc1ccccc1)N1CCCCC1` (stereo unspecified)?
T cruzi inh: 47.7; CHOP UPR activ: -2.0; UPR XBP1 act: -5.4

Results for O=C(c1ccc2c(c1)OCO2)C1CCCN(Cc2cccn2-c2cccnc2)C1 (stereo unspecified) ?
Dynein transport: -0.429; T cruzi inh: 57.9*; L major viab: 94.4*; CHOP UPR activ: 2.8; UPR XBP1 act: 0.1; CHOP inh: 24.6

Screens (PubChem BioAssay)
